In ChEMBL document CHEMBL1143074, “Symplocamide A, a potent cytotoxin and chymotrypsin inhibitor from the marine Cyanobacterium Symploca sp” (J Nat Prod, 2008):
Active and inactive are the calls of the source. The rule behind the calls is not given here.

Legend:
[1] = Inhibition of chymotrypsin
Outline: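 Spectrophotometric assay: 0.0025 mg/mL chymotrypsin (0.0086 U) with 0.53 mM BTEE in 38 mM Tris-HCl pH 7.8, 53 mM CaCl2, 0.5 mM HCl and 32% MeOH at 25 °C. Inhibitor (from MeOH dilutions, final 6.25 × 10-5 to 7.5 × 10^-9 M) was equilibrated with substrate before enzyme addition. Absorbance at 256 nm was followed for 5 min, and the 0.5–1.5 min interval was analyzed.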

[2] = Inhibition of trypsin at 10 uM

Row | Structure (SMILES) | IC50 [1] [nM] | Activity [2]
1 | CC(=O)N[C@@H](CCC(N)=O)C(=O)N[C@@H]1C(=O)N[C@@H](CC(C)C)C(=O)N[C@H]2CC[C@@H](O)N(C2=O)[C@@H](Cc2ccccc2)C(=O)N(C)[C@@H](Cc2ccc(O)cc2)C(=O)N[C@@H](C(C)C)C(=O)O[C@@H]1C [NOSTOPEPTIN BN920] | 110 | inactive
2 | CCCC(=O)N[C@@H](Cc1ccccc1)C(=O)N[C@@H](CCC(=O)O)C(=O)N[C@@H]1C(=O)N[C@@H](CC2C=CC(O)CC2)C(=O)N[C@H]2CC[C@@H](O)N(C2=O)[C@@H](C(C)C)C(=O)N(C)[C@@H](Cc2ccccc2)C(=O)N[C@@H]([C@@H](C)CC)C(=O)O[C@@H]1C (stereo partly specified) [MICROPEPTIN 88D] | 8960 | inactive
3 | CC[C@H](C)[C@@H]1NC(=O)[C@H](Cc2ccc(O)cc2)N(C)C(=O)[C@H]([C@@H](C)CC)N2C(=O)C(CCC2O)NC(=O)[C@H](CC(C)C)NC(=O)[C@@H]2C(OC1=O)C(C)CN2C(=O)[C@H](CCC(N)=O)NC(C)=O (stereo in doubt; form 1) | – | inactive
4 | C/C=C1\NC(=O)[C@@H](NC(=O)[C@H](CCc2ccc(O)cc2)NC(=O)[C@H](C)NC(=O)[C@H](O)COS(=O)(=O)O)[C@@H](C)OC(=O)[C@H](C(C)C)NC(=O)[C@H](Cc2ccc(O)cc2)N(C)C(=O)[C@H](Cc2ccccc2)N2C(=O)[C@H](CC[C@H]2O)NC1=O [LYNGBYASTATIN 4] | – | inactive
5 | CC(C)[C@H](NC(=O)[C@@H](C)NC(=O)[C@H](CCCc1ccc(O)cc1)NC(=O)[C@H](O)CO)C(=O)N[C@@H]1C(=O)N[C@@H](Cc2ccc(O)cc2)C(=O)N[C@H]2CC[C@@H](O)N(C2=O)[C@@H]([C@@H](C)O)C(=O)N(C)[C@@H](Cc2ccc(O)c(Br)c2)C(=O)N[C@@H](C(C)C)C(=O)O[C@@H]1C [LARGAMIDE F] | 4000 | inactive
6 | CCCCCC(=O)NCC(=O)N[C@H](C(=O)N[C@@H]1C(=O)N[C@@H](CCC(N)=O)C(=O)N[C@H]2CC[C@@H](O)N(C2=O)[C@@H](Cc2ccccc2)C(=O)N(C)[C@@H](Cc2c[nH]c3ccccc23)C(=O)N[C@@H](C(C)C)C(=O)O[C@@H]1C)[C@@H](C)O [MICROPEPTIN 103] | 960 | inactive
7 | CCCC(=O)N[C@@H](Cc1ccccc1)C(=O)N[C@@H](CCC(=O)O)C(=O)N[C@@H]1C(=O)N[C@@H](Cc2ccc(O)cc2)C(=O)N[C@H]2CC[C@@H](O)N(C2=O)[C@@H](C(C)C)C(=O)N(C)[C@@H](Cc2ccccc2)C(=O)N[C@@H]([C@@H](C)CC)C(=O)O[C@@H]1C [MICROPEPTIN 88C] | 4500 | inactive
8 | CCCC(=O)N[C@@H](Cc1ccccc1)C(=O)N[C@@H](CCC(=O)OC)C(=O)N[C@@H]1C(=O)N[C@@H](Cc2ccc(O)cc2)C(=O)N[C@H]2CC[C@@H](O)N(C2=O)[C@@H](C(C)C)C(=O)N(C)[C@@H](Cc2ccccc2)C(=O)N[C@@H]([C@@H](C)CC)C(=O)O[C@@H]1C [MICROPEPTIN 88F] | 3020 | inactive
9 | CC[C@H](C)[C@@H]1NC(=O)[C@H](Cc2ccccc2)N(C)C(=O)[C@H](C(C)C)N2C(=O)[C@H](CC[C@H]2O)NC(=O)[C@H](Cc2ccc(O)cc2)NC(=O)[C@@H](NC(=O)[C@H](CCC(=O)O)NC(=O)[C@H](Cc2ccc(O)cc2)NC(C)=O)[C@@H](C)OC1=O [MICROPEPTIN 88Y] | 1300 | inactive
10 | CCCCCC(=O)N[C@@H](CC(=O)O)C(=O)N[C@@H]1C(=O)N[C@@H](Cc2ccc(O)cc2)C(=O)N[C@H]2CC[C@@H](O)N(C2=O)[C@@H](CC(C)C)C(=O)N(C)[C@@H](Cc2ccccc2)C(=O)N[C@@H](C(C)C)C(=O)O[C@@H]1C [CYANOPEPTOLIN 963A] | 900 | inactive
11 | CC[C@H](C)[C@@H]1NC(=O)[C@H](Cc2ccccc2)N(C)C(=O)[C@H](C(C)C)N2C(=O)[C@H](CC[C@H]2O)NC(=O)[C@H](CC2C=CC(O)CC2)NC(=O)[C@@H](NC(=O)[C@@H](N)CCC(=O)O)[C@@H](C)OC1=O (stereo partly specified) [MICROPEPTIN 88A] | 400 | inactive
12 | CC[C@H](C)[C@@H]1NC(=O)[C@H](Cc2ccc(O)cc2)N(C)C(=O)[C@H](Cc2ccccc2)N2C(=O)[C@H](CC[C@H]2O)NC(=O)[C@H](Cc2ccccc2)NC(=O)[C@@H](NC(=O)[C@@H](O)COP(=O)(O)O)[C@@H](C)OC1=O [MICROPEPTIN T 20] | 2.5 | –

The remaining lines, values ahead:

Row | IC50 [1] [nM] | Activity [2] | Structure (SMILES)
13 | 3500 | inactive | CC[C@H](C)[C@@H]1NC(=O)[C@H](Cc2ccc(OC)cc2)N(C)C(=O)[C@H](CC(C)C)N2C(=O)[C@H](CC[C@H]2O)NC(=O)[C@H](CC(C)C)NC(=O)[C@@H]2[C@@H](OC1=O)C(C)CN2C(=O)[C@H](CCC(N)=O)NC(C)=O (stereo partly specified) [NOSTOPEPTIN I]
14 | 800 | inactive | CC[C@H](C)[C@@H]1NC(=O)[C@H](Cc2ccc(OC)cc2)N(C)C(=O)[C@H]([C@@H](C)O)N2C(=O)[C@H](CC[C@H]2O)NC(=O)[C@H](CC(C)C)NC(=O)[C@@H](NC(=O)[C@H](CCC(N)=O)NC(=O)[C@H](CCc2ccc(O)cc2)NC(=O)[C@@H](O)CO)[C@@H](C)OC1=O [PLANKTOPEPTIN BL1125]
15 | 1890 | inactive | CC[C@@H](C)[C@@H]1NC(=O)[C@H](Cc2ccc(OC)cc2)N(C)C(=O)[C@H]([C@@H](C)CC)N2C(=O)[C@H](CC[C@H]2O)NC(=O)[C@H](CCc2ccc(O)cc2)NC(=O)[C@@H](NC(=O)[C@H](CCc2ccc(O)cc2)NC(=O)[C@@H](COS(=O)(=O)O)OC)[C@@H](C)OC1=O [OSCILLAPEPTIN A]
16 | 3800 | inactive | CC[C@H](C)[C@@H]1NC(=O)[C@H](Cc2ccc(O)cc2)N(C)C(=O)[C@H](CC(C)C)N2C(=O)[C@H](CC[C@H]2OC)NC(=O)[C@H](CC(C)C)NC(=O)[C@@H]2[C@@H](OC1=O)C(C)CN2C(=O)[C@H](CCC(N)=O)NC(C)=O (stereo partly specified) [NOSTOPEPTIN F]
17 | 1730 | – | CC[C@H](C)[C@@H]1NC(=O)[C@H](Cc2ccc(O)cc2)N(C)C(=O)[C@H]([C@@H](C)CC)N2C(=O)C(CCC2O)NC(=O)[C@H](CC(C)C)NC(=O)[C@@H]2C(OC1=O)C(C)CN2C(=O)[C@H](CCC(N)=O)NC(C)=O (stereo in doubt; form 1) [NOSTOPEPTIN B]
18 | 2640 | – | CC[C@@H](C)[C@@H]1NC(=O)[C@H](Cc2ccccc2)N(C)C(=O)[C@H]([C@@H](C)CC)N2C(=O)[C@H](CC[C@H]2O)NC(=O)[C@H](CCc2ccc(O)cc2)NC(=O)[C@@H](NC(=O)[C@@H](CCc2ccc(O)cc2)NC(=O)[C@@H](COS(=O)(=O)O)OC)[C@@H](C)OC1=O [OSCILLAPEPTIN E]
19 | 1780 | – | CC[C@@H](C)[C@@H]1NC(=O)[C@H](Cc2ccc(OC)cc2)N(C)C(=O)[C@H]([C@@H](C)CC)N2C(=O)[C@H](CC[C@H]2O)NC(=O)[C@H](CCc2ccc(OC)cc2)NC(=O)[C@@H](NC(=O)[C@H](CCc2ccc(O)cc2)NC(=O)[C@@H](COS(=O)(=O)O)OC)[C@@H](C)OC1=O [OSCILLAPEPTIN B]
20 | 1470 | inactive | CCCC(=O)N[C@@H](CCC(N)=O)C(=O)N1CC(C)C2OC(=O)[C@H]([C@@H](C)CC)NC(=O)[C@H](Cc3ccc(O)cc3)N(C)C(=O)[C@H]([C@@H](C)CC)N3C(=O)C(CCC3O)NC(=O)[C@H](CC(C)C)NC(=O)[C@H]21 (stereo partly specified) [NOSTOPEPTIN A]
21 | 3200 | inactive | CC[C@H](C)[C@@H]1NC(=O)[C@H](Cc2ccc(OC)cc2)N(C)C(=O)[C@H](CC(C)C)N2C(=O)[C@H](CC[C@H]2OC)NC(=O)[C@H](CC(C)C)NC(=O)[C@@H]2[C@@H](OC1=O)C(C)CN2C(=O)[C@H](CCC(N)=O)NC(C)=O (stereo partly specified) [NOSTOPEPTIN J]
22 | 2400 | inactive | CCCCCC(=O)N[C@@H](CC(=O)O)C(=O)N[C@@H]1C(=O)N[C@@H](Cc2ccc(O)cc2)C(=O)N[C@H]2CC[C@@H](O)N(C2=O)[C@@H]([C@@H](C)CC)C(=O)N(C)[C@@H](Cc2ccc(O)cc2)C(=O)N[C@@H](C(C)C)C(=O)O[C@@H]1C [MICROPEPTIN SD979]
23 | 3130 | inactive | CCCCCC(=O)N[C@@H](CC(=O)O)C(=O)N[C@@H]1C(=O)N[C@@H](Cc2ccc(O)cc2)C(=O)N[C@H]2CC[C@@H](O)N(C2=O)[C@@H]([C@@H](C)CC)C(=O)N(C)[C@@H](Cc2c[nH]c3ccccc23)C(=O)N[C@@H](C(C)C)C(=O)O[C@@H]1C [MICROPEPTIN SD1002]
24 | 3600 | inactive | CC[C@H](C)[C@@H]1NC(=O)[C@H](Cc2ccc(O)cc2)N(C)C(=O)[C@H](CC(C)C)N2C(=O)[C@H](CC[C@H]2O)NC(=O)[C@H](CC(C)C)NC(=O)[C@@H]2[C@@H](OC1=O)C(C)CN2C(=O)[C@H](CCC(N)=O)NC(C)=O (stereo partly specified) [NOSTOPEPTIN E]
25 | 1950 | – | CC[C@H](C)[C@@H]1NC(=O)[C@H](Cc2ccccc2)N(C)C(=O)[C@H]([C@@H](C)CC)N2C(=O)[C@H](CC[C@H]2O)NC(=O)[C@H](C[C@H]2C=C[C@H](O)CC2)NC(=O)[C@@H](NC(=O)[C@H](CCc2ccc(O)cc2)NC(=O)[C@@H](COS(=O)(=O)O)OC)[C@@H](C)OC1=O [OSCILLAPEPTIN D]
26 | 4400 | inactive | CC[C@H](C)[C@@H]1NC(=O)[C@H](Cc2ccc(O)cc2)N(C)C(=O)[C@H](CC(C)C)N2C(=O)[C@H](CC[C@H]2O)NC(=O)[C@H](CCC(N)=O)NC(=O)[C@@H](NC(=O)[C@@H](O)Cc2ccc(O)cc2)[C@@H](C)OC1=O [MICROPEPTIN SF909]
27 | 2820 | – | CC[C@@H](C)[C@@H]1NC(=O)[C@H](Cc2ccccc2)N(C)C(=O)[C@H]([C@@H](C)CC)N2C(=O)[C@H](CC[C@H]2OC)NC(=O)[C@H](CC2C=CC(O)C=C2)NC(=O)[C@@H](NC(=O)[C@@H](CCc2ccc(O)cc2)NC(=O)[C@@H](CO)OC)[C@@H](C)OC1=O (stereo partly specified) [OSCILLAPEPTIN C]
